Screening data from PubChem BioAssay.
GSTO1 inh – GSTO1 inhibition, counter-screen for RBBP9 inhibitors; recombinant GSTO1, activity-based probe fluorescence polarization; inhibition, % at 5.96 µM; 300,000 tested, 1.1% active; AID 1974;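 active = inhibition above the campaign mean inhibition plus 3 SD, cut at about 35% in these data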;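 also: 0% = GSTO1-1 with DMSO and 100% = wells lacking GSTO1-1 enzyme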
Target sequence (P78417 whole entry, looked up): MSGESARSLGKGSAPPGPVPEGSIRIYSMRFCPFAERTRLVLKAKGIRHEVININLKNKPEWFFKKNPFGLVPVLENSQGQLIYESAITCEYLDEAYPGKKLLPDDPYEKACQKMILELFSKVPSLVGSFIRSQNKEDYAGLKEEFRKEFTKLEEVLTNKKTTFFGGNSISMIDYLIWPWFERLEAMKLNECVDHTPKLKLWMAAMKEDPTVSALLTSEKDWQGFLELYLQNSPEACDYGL
PAD4 FP inh – inhibitors of human PAD4 | Q9UM07 | recombinant PAD4, RCA probe fluorescence polarization | inhibition, % at 6.36 µM | 330,000 tested, 0.41% active;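 active = percent inhibition above a cutoff equal to the mean of all tested compounds plus 3 SD, cut at about 15% in these data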;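 also: 0% = PAD4 with RCA probe and DMSO and 100% = probe without PAD4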
TDP2 inh – blocks human TDP2 phosphodiesterase activity; recombinant TDP2, T5PNP hydrolysis, p-nitrophenol absorbance 415 nm; 370,000 tested, 0.34% active; inhibition, % at 12.8 µM; AID 720702;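 active = inhibition above the mean of all tested compounds plus 3 SD, set per campaign, cut at about 25% in these data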;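 also: 0% = DMSO with enzyme and 100% = buffer with substrate but no TDP2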
Target sequence (O95551 whole entry, looked up): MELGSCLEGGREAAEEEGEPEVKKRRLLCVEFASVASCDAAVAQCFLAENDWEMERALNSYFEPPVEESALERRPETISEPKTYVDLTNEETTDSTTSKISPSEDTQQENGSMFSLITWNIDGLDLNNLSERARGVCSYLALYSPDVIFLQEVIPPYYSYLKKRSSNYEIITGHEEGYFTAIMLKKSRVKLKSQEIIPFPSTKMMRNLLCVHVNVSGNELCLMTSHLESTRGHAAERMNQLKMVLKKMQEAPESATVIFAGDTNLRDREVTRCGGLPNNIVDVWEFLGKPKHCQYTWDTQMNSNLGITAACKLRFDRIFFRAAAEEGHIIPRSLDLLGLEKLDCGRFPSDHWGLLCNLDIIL
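Assay system: Recombinant human TDP2 | Quantity: 120 nM TDP2 per well | Incubation: 2 h at 37 °C | Signal: Epi absorbance | Evaluation: Percent inhibition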
eLon inh – inhibitors of E. coli Lon protease. P0A9M0. purified E. coli Lon protease, fluorescence polarization. inhibition, % at 7.94 µM. 360,000 tested, 0.42% active; in the data active = inhibition above about 13%, passing the limit was not always enough;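 also: 0% = enzyme with probe and DMSO and 100% = no enzyme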
PRMT1 inh – inhibitors of human PRMT1 | Q99873 | AID 652257 | recombinant PRMT1, activity-based probe fluorescence polarization | 370,000 tested, 1.3% active | inhibition, % at 2.79 µM;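 active = inhibition above about 21% made by adding two undisclosed values, limit read from the data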
E coli Lon conf – confirmation of E. coli Lon protease inhibitors; shares compounds with eLon inh; purified E. coli Lon, fluorescence polarization; inhibition, % at 7.94 µM; 1,400 tested, 31% active; in the data active = inhibition above about 16%;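 also: 0% = enzyme with probe and DMSO and 100% = no enzyme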
The depositor's hits bear a star; . = no result given; + = active, no number. Shown are actives, neighbours in structure and some others; about 2.5% of the full set was active somewhere.

SMILES	GSTO1 inh	PAD4 FP inh	TDP2 inh	eLon inh	PRMT1 inh	E coli Lon conf
C=CCN1C(=O)c2cccc3c(N4CCCCC4)ccc(c23)C1=O	1.9	-0.4	-10.3	114.3*	17.0	-93.8
O=S(=O)([O-])CCC[n+]1ccc(Oc2ccccc2)cc1	.	.	17.1	2.1	-3.6	.
COc1cc(C(CC(=O)N2CCCC2)c2c(OC)cc(OC)c3ccc(=O)oc23)cc(OC)c1OC (stereo unspecified)	6.1	-2.9	2.0	37.0*	7.0	13.9
COc1cccc(Cn2cc(COC(=O)NCC(C)C)nn2)c1	.	.	0.3	.	-0.8	.
O=[N+]([O-])c1cccc(C(=S)N2CCN(c3ccc(F)cc3)CC2)c1	-2.5	2.2	5.9	56.1*	-1.0	1.1
Cc1cc(C(=O)CN2C(=O)C(=O)N(C3CCCC3)C2=O)c(C)n1CCc1ccccc1	.	.	6.5	3.5	0.7	.
COc1cccc(-n2c(Cc3cc(=O)[nH]c(=O)[nH]3)nnc2SCC(=O)NC2CCCCC2)c1	0.3	-2.3	2.2	8.0	2.2	.
COc1ccccc1NC(=O)NC(=O)N(C(C)C)S(C)(=O)=O	-3.3	-0.6	-1.0	3.1	-0.6	.
CCOC(=O)[C@]12CCCC3=C1N(CCC3)C(=O)[C@@H](CC(=O)NCCC(C)C)C2	.	.	0.4	.	-3.9	.
COc1ccc(-c2noc(C3CCCN(C(=O)NC4CCC(C)CC4)C3)n2)cc1 (stereo unspecified)	.	.	6.1	.	2.0	.
CCCCC1=CC2=C(c3ccco3)C(=O)C(C)(OC(=O)c3ccc(OC)cc3)C(=O)C2=CN1C1CC1 (stereo unspecified)	9.9	-8.3	6.5	55.8*	11.3	7.8
COc1cc(OC)cc(C(=O)NCc2ccc3c(c2)cc(C)n3C)c1	-5.7	4.5	-4.3	45.7*	8.6	6.3
CCc1cccc(CC)c1N1C(=O)C2=C(SCCCS2)C1=O	.	.	1.8	180.4*	10.1	159.6*
COC(=O)N1C[C@H](OC(=O)c2ccc(-c3ccccc3)cc2)[C@H]2C[C@@H]1c1ccccc1O2	.	.	-2.4	.	4.7	.
C[C@@H]1CN([C@H](C)CO)C(=O)c2cc(-c3ccc(C(=O)N(C)C)cc3)cnc2O[C@@H]1CN(C)C(=O)c1cccnc1	.	.	1.9	-5.2	1.9	.
COc1ccc(N2CCN(CCCNC(=O)Cc3ccc(C(F)(F)F)cc3)CC2)cc1	.	.	7.2	.	-4.5	.
COc1cc(-n2c(N)c(C(=O)NCc3ccco3)c3nc4ccccc4nc32)cc(OC)c1OC	1.7	-2.0	11.0	-3.0	0.1	.
C=CC[C@H](CC(=O)N(CCO)Cc1ccccc1)C(=O)N[C@H](COC(=O)[C@@H](CC=C)CC(=O)OC(C)(C)C)c1ccccc1	.	0.0	-0.3	20.0*	-0.2	10.8
N=C1SCC(=O)N1c1ccccc1Cl	3.2	-2.3	-2.4	-3.2	4.1	.
Cc1ccc(C(=O)N2CCCN(c3nc4cc5c(cc4cc3C#N)OCO5)CC2)cc1	25.8	-4.5	11.4	73.1*	13.1	5.2
CCOc1cc(-c2ccc(N)c(OCC)c2)ccc1N	5.7	-3.1	-4.5	51.6*	16.2	98.2*
CCCCC1=CC2=C(c3ccco3)C(=O)C(C)(OC(=O)c3ccc(OC)cc3)C(=O)C2=CN1C1CCCC1 (stereo unspecified)	23.9	-19.6	.	.	.	.
O=C(NC(=S)NNS(=O)(=O)c1ccccc1)c1ccccc1[N+](=O)[O-]	8.4	-0.6	5.5	22.8*	13.1	-48.3
CCN1C(=O)c2ccccc2S(=O)c2ccc(C(=O)N3CCCCCC3)cc21 (stereo unspecified)	4.6	0.5	-18.5	44.8*	-4.4	-52.5
Cc1ccc(/C=C/C(=O)NCCCN2CCN(CCCNC(=O)/C=C/c3ccc(C)o3)CC2)o1	-4.4	1.8	-7.7	27.1*	-1.8	-3.2
SMILES	GSTO1 inh	PAD4 FP inh	TDP2 inh	eLon inh	PRMT1 inh	E coli Lon conf
O=C(/C=C/c1ccc(OC(F)F)cc1)OCC(=O)N1CCc2ccccc21	-1.4	-1.2	-7.9	17.1*	2.8	2.2
O=C1c2cccc3cc([N+](=O)[O-])cc(c23)C(=O)N1CCN1CCCC1	.	.	-7.4	86.7*	9.9	47.2*
CCn1c(O)c(C2=c3ccccc3=NC2=O)c2cc(Br)ccc21	1.7	2.0	-0.2	.	11.8	.
CC(C)Cn1c(=O)c(C(=O)Nc2ccncc2)c(O)c2ccccc21	16.1	-2.6	3.8	34.7*	-2.7	22.6*
COc1ccc(C(=O)NCCn2ccc3ccccc32)cc1OC	3.6	-1.4	9.5	0.0	-3.3	.
COc1cccc(NC(=S)N2CCN(c3ccccn3)CC2)c1	7.9	-5.5	5.0	+	-2.4	-3.1
O=C1NC(=S)/C(=C\c2ccc(-c3ccccc3Cl)o2)S1	35.3*	-3.5	0.6	47.6*	67.1*	20.2*
NC(=O)c1ncn([C@@H]2O[C@H](C(=O)N[C@H](Cc3c[nH]c4ccccc34)C(=O)N3CCN(C(=O)C4CC4)CC3)[C@@H](O)[C@H]2O)n1	.	.	-5.0	.	0.5	.
N#Cc1ccccc1NC(=O)COC(=O)c1ccc(F)cc1F	7.4	-4.9	5.5	16.5*	-0.1	-3.7
CCOC(=O)Cc1[nH]nc2c1C(c1cc(OC)ccc1OC)C(C#N)=C(N)O2 (stereo unspecified)	8.4	-6.8	0.4	-9.2	0.3	.
COC(=O)[C@]12C[C@H](CC(=O)N3CCC(c4ccccc4)CC3)C(=O)N(Cc3cccc4ccccc34)C1=C[C@H](COCc1ccccc1)O[C@@H]2C	.	.	-3.7	.	0.5	.
CC(C)C[C@@H](CN1CCC[C@H]1CN1C(=O)C(=O)NC[C@@H]1Cc1ccc(O)cc1)N1C[C@H](Cc2ccccc2)N(CCc2ccccc2)C(=O)C1=O	.	.	-3.5	10.8*	-3.6	-0.8
CCn1c(COc2ccc(=O)n(-c3ccccc3)n2)nnc1SCc1cccc(OC)c1	0.3	-4.9	7.8	-4.1	0.7	.
COc1ccc(OCC(=O)Nc2cccc3ncccc23)cc1	-2.5	-5.2	-5.5	-4.7	1.4	.
c1cc2c3c(cccc3c1)C(N1CCOCC1)=N2	9.6	2.5	9.3	31.9*	9.0	27.7*
Cc1cc(C)n2nc3nc4c(cc3c2n1)CCCC4	11.8	1.7	8.9	55.8*	4.5	13.5
NS(=O)(=O)c1cc(C(=O)OC2CCOC2=O)ccc1Cl (stereo unspecified)	2.1	3.4	-1.5	-5.2	-1.9	.
COc1ccc2ccccc2c1C=Nn1c(-c2n[nH]c3c2CCC3)n[nH]c1=S	.	.	-6.1	.	2.7	.
COC(=O)[C@]12C[C@H](CC(=O)NCc3ccccc3)C(=O)N(Cc3cccc4ccccc34)C1=C[C@H](COCc1ccccc1)O[C@@H]2C	.	.	-0.1	.	-3.9	.
CCOC(=O)N1CCN(CC(=O)c2ccc(O)c(C)c2O)CC1	2.8	2.5	5.0	2.6	-3.3	.
O=C(NCc1ccccc1)C(c1ccccc1F)n1c(=O)c(-c2ccco2)nc2ccccc21 (stereo unspecified)	.	.	3.8	.	13.0	.
CN(C)c1ccc(-c2nc3ncc(Cl)cc3[nH]2)cc1	.	.	-0.5	.	4.7	.
COc1cc(CNC(C)(C)CO)ccc1OCC(=O)NC(C)(C)C	-3.8	-2.6	2.3	-5.4	-2.3	.
Cc1cc2cc(CNC(=O)Nc3ccc(Cl)c(Cl)c3)ccc2n1C	-5.5	-1.9	-6.8	22.6*	5.2	13.1
CCCCOC(=O)Nc1cc(C)c(Cl)cc1OC	4.6	-1.2	-1.4	33.6*	1.9	-0.3
Cc1c(C)c2cc(Cl)c(OCC(=O)NC3CC(C)(C)NC(C)(C)C3)cc2oc1=O	-6.8	-5.5	-4.5	-0.1	0.2	.
